According to ChEMBL document CHEMBL1126882, “Orally active central dopamine and serotonin receptor ligands: 5-, 6-, 7-, and 8-[[trifluoromethyl)sulfonyl]oxy]-2-(di-n-propylamino)tetralins and the formation of active metabolites in vivo” (J Med Chem, 1993):
Calls of active or inactive are those of the source. The calls are words filed in the database; no cut-off is given here.

How the values were obtained:
D(2) dopamine receptor = D(2) dopamine receptor (Rattus norvegicus, UniProt P61169); experiment: Binding affinity against dopamine receptor D2 in homogenated rat brain tissue, using by [3H]spiperone as radioligand; type: tissue-based
Outline: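 Rat striatal membranes were prepared in 50 mM potassium phosphate (pH 7.4). They were incubated with 0.5 nM [3H]spiperone (3 mg original tissue) for 10 min at 37 °C. Specific binding was defined with 10 μM 6,7-ADTN. Six drug concentrations (10⁻⁴-10⁻⁹ M) were tested, in triplicate or in a single experiment.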

[1] = target: T1, Dopamine receptor (Rattus norvegicus) (UniProt P25115+P19020+P30729+P18901+P61169); experiment: Effective dose for half-maximal decrease in the accumulation of DOPA in reserpinized rat brain hemispheral area by sc administration; Inactive; type: functional, organism-based
Outline: (§1)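 Male Sprague-Dawley rats (200-300 g) got reserpine 5 mg/kg sc 18 h before. The test drug (saline) was given sc or po (po rats fasted 18 h), with NSD 1015, 30 min before decapitation. DOPA and 5-HTP in limbic, striatal and hemispheral tissue were measured by HPLC-ED. ED50 (half-maximal decrease) was taken from 4-6-dose curves, with deviation estimated graphically from SEM.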

[2] = target: T2, 5-hydroxytryptamine receptor 1A (Rattus norvegicus, UniProt P19327); experiment: (§2) Binding affinity against 5-hydroxytryptamine 1A receptor in homogenated rat brain tissue, using by [3H]8-OH-DPAT as radioligand; type: tissue-based
T2 sequence (P19327 whole entry): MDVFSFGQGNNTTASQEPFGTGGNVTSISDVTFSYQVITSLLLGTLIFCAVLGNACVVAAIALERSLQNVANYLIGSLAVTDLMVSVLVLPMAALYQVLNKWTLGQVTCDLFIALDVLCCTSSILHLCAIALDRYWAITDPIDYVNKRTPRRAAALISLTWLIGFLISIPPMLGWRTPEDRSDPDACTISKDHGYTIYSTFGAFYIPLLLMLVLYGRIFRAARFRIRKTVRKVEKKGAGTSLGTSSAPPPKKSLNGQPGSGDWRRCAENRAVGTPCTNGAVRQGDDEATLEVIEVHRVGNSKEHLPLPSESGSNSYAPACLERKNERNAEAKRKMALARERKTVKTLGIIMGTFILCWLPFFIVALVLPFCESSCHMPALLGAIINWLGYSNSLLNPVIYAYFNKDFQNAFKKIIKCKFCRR
Outline: (§3)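 Rat brain homogenate was washed and preincubated in 50 mM Tris (pH 8.0) containing NaCl, CaCl2 and MgCl2, plus 10 μM pargyline. It was incubated with 1 nM [3H]-8-OH-DPAT (final) for 15 min at 37 °C, then vacuum-filtered and counted by scintillation. Nonspecific binding was defined with 10 μM 5-HT. Six drug concentrations (10⁻⁴-10⁻⁹ M) were tested, triplicate or single run. IC50 came from a semilog plot with linear regression.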

[3] = target: T1, Dopamine receptor (Rattus norvegicus); experiment: Effective dose for half-maximal decrease in the accumulation of DOPA in reserpinized rat brain striatal area by sc administration; Inactive; type: functional, organism-based; outline: as §1
[4] = Effective dose for half-maximal decrease in the accumulation of 5-hydroxytryptophan (5-HTP) in reserpinized rat brain limbic area by sc administration; type: functional; outline: as §1
[5] = Effective dose for half-maximal decrease in the accumulation of 5-hydroxytryptophan (5-HTP) in reserpinized rat brain hemispheral area by po administration; type: functional; outline: as §1
[6] = target: T1, Dopamine receptor (Rattus norvegicus); experiment: Effective dose for half-maximal decrease in the accumulation of DOPA in reserpinized rat brain striatal area by po administration; type: functional, organism-based; outline: as §1
[7] = Effective dose for half-maximal decrease in the accumulation of 5-hydroxytryptophan (5-HTP) in reserpinized rat brain striatal area by po administration; type: functional; outline: as §1
[8] = target: T1, Dopamine receptor (Rattus norvegicus); experiment: Effective dose for half-maximal decrease in the accumulation of DOPA in reserpinized rat brain hemispheral area by po administration; Inactive; type: functional, organism-based; outline: as §1
[9] = Effective dose for half-maximal decrease in the accumulation of 5-hydroxytryptophan (5-HTP) in reserpinized rat brain hemispheral area by sc administration; type: functional; outline: as §1
[10] = Effective dose for half-maximal decrease in the accumulation of 5-hydroxytryptophan (5-HTP) in reserpinized rat brain limbic area by po administration; type: functional; outline: as §1
[11] = Effective dose for half-maximal decrease in the accumulation of 5-hydroxytryptophan (5-HTP) in reserpinized rat brain striatal area by sc administration; type: functional; outline: as §1
[12] = target: T1, Dopamine receptor (Rattus norvegicus); experiment: Effective dose for half-maximal decrease in the accumulation of DOPA in reserpinized rat brain limbic area by po administration; type: functional, organism-based; outline: as §1
[13] = target: T1, Dopamine receptor (Rattus norvegicus); experiment: Effective dose for half-maximal decrease in the accumulation of DOPA in reserpinized rat brain limbic area by sc administration; Inactive; type: functional, organism-based; outline: as §1
Rattus norvegicus [14] = experiment: post-synaptic agonistic effects by increase in locomotor activity at the dose of 0.08 umol/kg, sc in reserpinized rat; type: functional
Outline: (§4)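 Male Sprague-Dawley rats (200-300 g) given reserpine 5 mg/kg sc in the neck 18 h before testing. The test compound, in 0.9% saline, was given sc in the neck (n = 4-5). Rats were placed singly in photocell motility meters right after dosing. Counts were recorded over 30 min, alongside gross behavioural observation of 5-HT and DA signs. Statistics: ANOVA with Fischer's PLSD versus reserpine controls.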

Rattus norvegicus [15] = experiment: Effective dose for half-maximal decrease in the accumulation of 5-hydroxytryptophan (5-HTP) in reserpinized rat brain striatal area by po administration; Inactive; type: functional, organism-based; outline: as §1
[16] = target: T1, Dopamine receptor (Rattus norvegicus); experiment: Effective dose for half-maximal decrease in the accumulation of DOPA in reserpinized rat brain striatal area by sc administration; type: functional, organism-based; outline: as §1
Rattus norvegicus [17] = experiment: Effective dose for half-maximal decrease in the accumulation of 5-hydroxytryptophan (5-HTP) in reserpinized rat brain limbic area by po administration; Inactive; type: functional, organism-based; outline: as §1
Rattus norvegicus [18] = species: Rattus norvegicus; experiment: DA agonist induced behavior was charecterised by increased locomotion, sniffing and licking.++ indicates high intensity of behavioral effect; type: functional, organism-based; outline: as §4
[19] = target: T1, Dopamine receptor (Rattus norvegicus); experiment: Effective dose for half-maximal decrease in the accumulation of DOPA in reserpinized rat brain hemispheral area by po administration; type: functional, organism-based; outline: as §1
Rattus norvegicus [20] = experiment: Effective dose for half-maximal decrease in the accumulation of 5-hydroxytryptophan (5-HTP) in reserpinized rat brain hemispheral area by po administration; Inactive; type: functional, organism-based; outline: as §1
[21] = target: T1, Dopamine receptor (Rattus norvegicus); experiment: Effective dose for half-maximal decrease in the accumulation of DOPA in reserpinized rat brain limbic area by sc administration; type: functional, organism-based; outline: as §1
[22] = target: T2, 5-hydroxytryptamine receptor 1A; experiment: as §2; type: tissue-based; remark: listed apart in the source
Outline: as §3, with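 “pargyline.” for “pargyline. It was incubated with 1 nM [3H]-8-OH-DPAT (final) for 15 min at 37 °C, then vacuum-filtered and counted by scintillation.”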

D(2) dopamine receptor, sequence (P61169 whole entry): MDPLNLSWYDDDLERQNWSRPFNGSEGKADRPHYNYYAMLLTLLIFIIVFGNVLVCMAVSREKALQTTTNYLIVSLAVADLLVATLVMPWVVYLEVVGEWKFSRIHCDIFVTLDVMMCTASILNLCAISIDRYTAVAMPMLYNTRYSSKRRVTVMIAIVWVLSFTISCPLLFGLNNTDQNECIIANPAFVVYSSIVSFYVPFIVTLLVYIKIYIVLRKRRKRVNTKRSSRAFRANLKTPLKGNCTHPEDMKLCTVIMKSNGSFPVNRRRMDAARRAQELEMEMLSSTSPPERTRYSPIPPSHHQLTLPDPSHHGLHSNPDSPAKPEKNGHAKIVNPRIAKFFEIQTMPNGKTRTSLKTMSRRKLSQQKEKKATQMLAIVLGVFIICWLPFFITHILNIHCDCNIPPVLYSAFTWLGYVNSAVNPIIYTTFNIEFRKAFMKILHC

In the case of CCCN(CCC)C1CCc2cccc(OC)c2C1 (stereo not drawn), the Ki (D(2) dopamine receptor) is reported as 160 nM, the ED50 [1] is reported as “inactive” and the Ki [2] is reported as 10 nM. The ED50 [3] was “inactive”, the ED50 [4] was 0.3 µmol/kg and the ED50 [5] was 2.3 µmol/kg. For the same compound, the ED50 [6] was 12.5 µmol/kg, the ED50 [7] was 3.2 µmol/kg and the ED50 [8] was “inactive”. It also gave an ED50 [9] of 0.2 µmol/kg, an ED50 [10] of 3.2 µmol/kg and an ED50 [11] of 0.3 µmol/kg. The ED50 [12] was 5.5 µmol/kg and the ED50 [13] was “inactive”.
With CCCN(CCC)C1CCc2c(O)cccc2C1 (stereo not drawn) [5-OH-DPAT] the Counts/30 (Rattus norvegicus [14]) was 60 min, the ED50 [1] was “inactive” and the ED50 [3] was “inactive”. The ED50 (Rattus norvegicus [15]) was “inactive”, the ED50 [16] was 0.01 µmol/kg and the ED50 (Rattus norvegicus [17]) was “inactive”. The ED50 [6] was 0.5 µmol/kg, the Behavioral observation (Rattus norvegicus [18]) was “Active” and the ED50 [19] was 4 µmol/kg. The ED50 (Rattus norvegicus [20]) was “inactive”, the ED50 [21] was 0.01 µmol/kg and the Ki [22] was 1040 nM. For the same compound, the ED50 [12] was 0.7 µmol/kg and the ED50 [13] was “inactive”.
